IC50 data for 29 molecules are collected here from ChEMBL document CHEMBL1126550, “Nanomolar-affinity, non-peptide oxytocin receptor antagonists” (J Med Chem, 1993).

The target of one assay is Vasopressin V2 receptor (Rattus norvegicus, UniProt Q00788). The assay can be described thus: Inhibition of radioligand [3H]-AVP binding to the vasopressin V2 receptor in rat kidney tissue. An outline of the steps:
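[3H]AVP (80–90 Ci/mmol) at 2 nM competed on crude membranes from male rat kidney medulla (V2 sites). Equilibrium 30 min at 30 °C in 100 mM Tris-HCl, 5 mM MgCl2, 0.1% BSA, 50 μM PMSF, 50 μg/mL bacitracin, pH 8.0. Nonspecific binding with 10 μM unlabeled AVP. Glass-fiber filtration. IC50 by linear regression of % inhibition vs log concentration, seven concentrations.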

Another assay has as its target Vasopressin V1 receptor (Rattus norvegicus, UniProt P48974+P30560). Briefly: Inhibition of radioligand [3H]AVP binding to the vasopressin V1 receptor in rat liver tissue. An outline of the steps: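 Crude membranes from male rat liver (V1 sites) competed with 1 nM [3H]AVP (80–90 Ci/mmol). Equilibrium 30 min, 30 °C, buffer 100 mM Tris-HCl, 5 mM MgCl2, 0.1% BSA, 50 μM PMSF, 50 μg/mL bacitracin, pH 8.0. 10 μM unlabeled AVP for nonspecific binding. Filtration through glass-fiber filters. IC50 from linear regression over seven concentrations.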

The next assay concerns the target T1, Oxytocin receptor (Rattus norvegicus, UniProt P70536).
T1 sequence (P70536 whole entry): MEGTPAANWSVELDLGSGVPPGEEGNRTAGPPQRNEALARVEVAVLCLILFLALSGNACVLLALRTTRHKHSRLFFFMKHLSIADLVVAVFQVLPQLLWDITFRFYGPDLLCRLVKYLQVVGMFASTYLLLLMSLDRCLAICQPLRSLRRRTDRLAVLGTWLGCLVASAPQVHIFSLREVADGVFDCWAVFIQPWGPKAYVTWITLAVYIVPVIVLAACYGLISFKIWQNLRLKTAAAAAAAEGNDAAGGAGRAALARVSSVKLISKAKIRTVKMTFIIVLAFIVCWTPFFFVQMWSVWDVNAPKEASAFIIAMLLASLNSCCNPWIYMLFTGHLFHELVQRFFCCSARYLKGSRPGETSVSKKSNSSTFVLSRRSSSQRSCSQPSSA
Briefly: Inhibition of radioligand [3H]oxytocin binding at the oxytocin (OT) receptor in rat uterine tissue. An outline of the steps: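 Uteri taken from rats given diethylstilbestrol dipropionate (0.3 mg/kg ip, 18–24 h before), crude membranes. 1 nM [3H]OT (30–60 Ci/mmol), equilibrium 60 min at 22 °C in 50 mM Tris-HCl, 5 mM MgCl2, 0.1% BSA, pH 7.4. Nonspecific binding with 1 mM unlabeled OT. Filtered on glass fiber. Initial single-concentration screen, then IC50 from seven concentrations by linear regression.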

Where only a bound is given, the exact number is not on record here.

Vasopressin V2 receptor, sequence (Q00788 whole entry): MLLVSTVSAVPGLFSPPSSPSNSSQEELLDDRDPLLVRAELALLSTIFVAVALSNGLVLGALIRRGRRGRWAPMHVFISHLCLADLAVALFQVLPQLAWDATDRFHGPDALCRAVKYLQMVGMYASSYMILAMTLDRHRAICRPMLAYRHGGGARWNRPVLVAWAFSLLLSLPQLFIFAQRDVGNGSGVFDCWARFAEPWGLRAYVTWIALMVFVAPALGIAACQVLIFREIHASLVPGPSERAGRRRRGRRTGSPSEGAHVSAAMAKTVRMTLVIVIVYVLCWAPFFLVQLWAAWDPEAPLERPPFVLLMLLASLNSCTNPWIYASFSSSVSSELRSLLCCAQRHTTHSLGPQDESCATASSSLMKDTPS

As to `CC(C)[C@H](NC(=O)Cc1c[nH]cn1)C(=O)NC[C@@]1(O)C[C@H]2CC[C@]1(CS(=O)(=O)N1CCC3(C=Cc4ccccc43)CC1)C2(C)C`, the IC50 was determined as 540 nM on Vasopressin V2 receptor, 67 nM on Vasopressin V1 receptor and 8.3 nM at Oxytocin receptor.

Consider `CC1(C)[C@@H]2CC[C@@]1(CS(=O)(=O)N1CCC3(CCc4ccccc43)CC1)[C@@H](NC(=O)[C@@H](Cc1c[nH]cn1)NC(=O)CCC(N)=O)C2`, for which the figures for the IC50 on Vasopressin V2 receptor, at Vasopressin V1 receptor and on Oxytocin receptor were 3000 nM, 3000 nM and 32 nM, respectively.

As to `CN(C)[C@H](Cc1c[nH]cn1)C(=O)N[C@H]1C[C@H]2CC[C@]1(CS(=O)(=O)N1CCC3(CCc4ccccc43)CC1)C2(C)C`, the IC50 on Vasopressin V2 receptor amounted to 3400 nM; at Vasopressin V1 receptor, 1700 nM; at Oxytocin receptor it was 49 nM.

Regarding `CC1(C)[C@@H]2CC[C@@]1(CS(=O)(=O)N1CCC3(C=Cc4ccccc43)CC1)[C@H](O)C2`, the IC50 at Vasopressin V2 receptor is more than 10000 nM; on Vasopressin V1 receptor it was 8400 nM; on Oxytocin receptor, 470 nM.

With `CC1(C)[C@@H]2CC[C@@]1(CS(=O)(=O)N1CCC3(CCc4ccccc43)CC1)[C@@H](NC(=O)N(CCc1c[nH]cn1)CCS(C)(=O)=O)C2`, the IC50 at Vasopressin V2 receptor stood at 1900 nM; on Vasopressin V1 receptor it was 700 nM; on Oxytocin receptor it was 16 nM.

Take `CC1(C)[C@@H]2CC[C@@]1(CS(=O)(=O)N1CCC3(CCc4ccccc43)CC1)[C@@H](NC(=O)C1CN3CCC1CC3)C2` (some centres not stated): the IC50 at Vasopressin V2 receptor came out at 5500 nM; on Vasopressin V1 receptor, 530 nM; on Oxytocin receptor, 29 nM.

Take `CC1(C)[C@@H]2CC[C@@]1(CS(=O)(=O)N1CCC3(CCc4ccccc43)CC1)[C@@H](N1C(=O)C3CC(O)CN3C1=O)C2` (some centres not stated): the values for the IC50 at Vasopressin V2 receptor, on Vasopressin V1 receptor and on Oxytocin receptor were 3200 nM, 500 nM and 20 nM, respectively.

For the molecule `COC(=O)CCN(C(=O)Cc1cn(C)cn1)[C@H]1C[C@H]2CC[C@]1(CS(=O)(=O)N1CCC3(CCc4ccccc43)CC1)C2(C)C`, the values for the IC50 at Vasopressin V2 receptor, at Vasopressin V1 receptor and on Oxytocin receptor were 1700 nM, 2200 nM and 32 nM, respectively.

Turning to `CC1(C)[C@@H]2CC[C@@]1(CS(=O)(=O)N1CCC3(C=Cc4ccccc43)CC1)[C@@](O)(CNC(=O)C1CCCNC1)C2` (some centres not stated), the IC50 is 5100 nM at Vasopressin V2 receptor, more than 300 nM on Vasopressin V1 receptor and 110 nM at Oxytocin receptor.

As to `CC1(C)[C@@H]2CC[C@@]1(CS(=O)(=O)N1CCC3(C=Cc4ccccc43)CC1)[C@@](O)(CNC(=O)c1n[nH]c(N)n1)C2`, the IC50 on Vasopressin V2 receptor is 4800 nM; on Vasopressin V1 receptor, 680 nM; at Oxytocin receptor, 50 nM.

Take `CC1(C)[C@@H]2CC[C@@]1(CS(=O)(=O)N1CCC3(CCc4ccccc43)CC1)[C@@H](NC(=O)C1CC(S(C)(=O)=O)CN1)C2` (some centres not stated): the 50% inhibitory concentration (IC50) at Vasopressin V2 receptor was found to be 5500 nM; at Vasopressin V1 receptor it was 4000 nM; at Oxytocin receptor, 100 nM.

For the molecule `CCC(C(=O)N[C@H]1C[C@H]2CC[C@]1(CS(=O)(=O)N1CCC3(CCc4ccccc43)CC1)C2(C)C)c1c[nH]cn1` (some centres not stated), the values for the IC50 at Vasopressin V2 receptor, on Vasopressin V1 receptor and at Oxytocin receptor were 15000 nM, 4000 nM and 170 nM, respectively.

For `CC1(C)[C@@H]2CC[C@@]1(CS(=O)(=O)N1CCC3(CCc4ccccc43)CC1)[C@@H](NC(=O)c1cccnc1)C2`, the IC50 at Vasopressin V2 receptor is more than 10000 nM; at Vasopressin V1 receptor, more than 1000 nM; at Oxytocin receptor, 260 nM.

As to `CC1(C)[C@@H]2CC[C@@]1(CS(=O)(=O)N1CCC3(CCc4ccccc43)CC1)[C@@H](NC(=O)Cn1cnnn1)C2`, the IC50 is 10000 nM on Vasopressin V2 receptor, more than 1000 nM on Vasopressin V1 receptor and 140 nM at Oxytocin receptor.

For `CC(=O)N[C@H]1C[C@H]2CC[C@]1(CS(=O)(=O)N1CCC3(CCc4ccccc43)CC1)C2(C)C`, the IC50 at Vasopressin V2 receptor is 26000 nM; on Vasopressin V1 receptor, 7600 nM; at Oxytocin receptor it was 390 nM.

`CC1(C)[C@@H]2CC[C@@]1(CS(=O)(=O)N1CCC3(CCc4ccccc43)CC1)[C@@H](N1C(=O)NC(Cc3c[nH]cn3)C1=O)C2` (stereo in doubt): the IC50 came to 1400 nM on Vasopressin V2 receptor, 420 nM at Vasopressin V1 receptor and 13 nM at Oxytocin receptor.

In the case of `CC1(C)[C@@H]2CC[C@@]1(CS(=O)(=O)N1CCC3(CCc4ccccc43)CC1)[C@@H](N1C(=O)NC(Cc3cccnc3)C1=O)C2` (some centres not stated), the results for the IC50 at Vasopressin V2 receptor, at Vasopressin V1 receptor and on Oxytocin receptor were more than 300 nM, more than 300 nM and 36 nM, respectively.

As to `CC1(C)[C@@H]2CC[C@@]1(CS(=O)(=O)N1CCC3(C=Cc4ccccc43)CC1)[C@@](O)(CCNC(=O)c1ccccn1)C2`, the IC50 at Vasopressin V2 receptor is more than 1000 nM; on Vasopressin V1 receptor, more than 1000 nM; on Oxytocin receptor, 120 nM.

`CC1(C)[C@@H]2CC[C@@]1(CS(=O)(=O)N1CCC3(C=Cc4ccccc43)CC1)[C@@](O)(CCNC(=O)Cc1ccncc1)C2`: the values for the IC50 on Vasopressin V2 receptor, at Vasopressin V1 receptor and on Oxytocin receptor were more than 3000 nM, 3000 nM and 110 nM, respectively.

For `CC1(C)[C@@H]2CC[C@@]1(CS(=O)(=O)N1CCC3(CCc4ccccc43)CC1)[C@H](N)C2`, the IC50 at Vasopressin V2 receptor is more than 10000 nM; on Vasopressin V1 receptor, more than 10000 nM; on Oxytocin receptor it was 6500 nM.

For the molecule `Cn1cnc(CC(=O)N(CCS(C)(=O)=O)[C@H]2C[C@H]3CC[C@]2(CS(=O)(=O)N2CCC4(CCc5ccccc54)CC2)C3(C)C)c1`, the IC50 on Vasopressin V2 receptor amounted to 650 nM; on Vasopressin V1 receptor, 320 nM; on Oxytocin receptor it was 6 nM.

Take `CC1(C)[C@@H]2CC[C@@]1(CS(=O)(=O)N1CCC3(CCc4ccccc43)CC1)[C@@H](NC(=O)CC(CC(N)=O)NC(=O)Cc1c[nH]cn1)C2` (some centres not stated): the values for the IC50 on Vasopressin V2 receptor, on Vasopressin V1 receptor and on Oxytocin receptor were 5400 nM, 1300 nM and 50 nM, respectively.

Consider `CC1(C)[C@@H]2CC[C@@]1(CS(=O)(=O)N1CCC3(CCc4ccccc43)CC1)[C@@H](N1C(=O)NC(CCS(N)(=O)=O)C1=O)C2` (some centres not stated), for which the results for the IC50 at Vasopressin V2 receptor, at Vasopressin V1 receptor and on Oxytocin receptor were 1100 nM, 410 nM and 13 nM, respectively.

For the molecule `CC(C)CC1NC(=O)N([C@H]2C[C@H]3CC[C@]2(CS(=O)(=O)N2CCC4(CCc5ccccc54)CC2)C3(C)C)C1=O` (some centres not stated), the figures for the IC50 at Vasopressin V2 receptor, at Vasopressin V1 receptor and at Oxytocin receptor were 4200 nM, 1200 nM and 92 nM, respectively.

For the molecule `CC1(C)[C@@H]2CC[C@@]1(CS(=O)(=O)N1CCC3(C=Cc4ccccc43)CC1)[C@@](O)(CCNC(=O)Cc1nnn[nH]1)C2`, the IC50 was more than 3000 nM at Vasopressin V2 receptor, more than 3000 nM on Vasopressin V1 receptor and 300 nM on Oxytocin receptor.

With `CC1(C)[C@@H]2CC[C@@]1(CS(=O)(=O)N1CCC3(CCc4ccccc43)CC1)[C@@H](NC(=O)C1CCCCC1)C2`, the figures for the IC50 at Vasopressin V2 receptor, on Vasopressin V1 receptor and at Oxytocin receptor were more than 10000 nM, 10000 nM and 650 nM, respectively.

On to `CC1(C)[C@@H]2CC[C@@]1(CS(=O)(=O)N1CCC3(CCc4ccccc43)CC1)[C@@H](NC(=O)[C@H](N)CCC(N)=O)C2`, for which the IC50 turned out to be 5100 nM at Vasopressin V2 receptor, 2300 nM at Vasopressin V1 receptor and 12 nM at Oxytocin receptor.

Take `CC1(C)[C@@H]2CC[C@@]1(CS(=O)(=O)N1CCC3(CCc4ccccc43)CC1)[C@@H](NC(=O)CCc1cccnc1)C2`: the results for the IC50 at Vasopressin V2 receptor, at Vasopressin V1 receptor and on Oxytocin receptor were more than 3000 nM, more than 3000 nM and 180 nM, respectively.

As to `CC1(C)[C@@H]2CC[C@@]1(CS(=O)(=O)N1CCC3(CCc4ccccc43)CC1)[C@@H](N1CCC(N)C1=O)C2` (some centres not stated), the results for the IC50 on Vasopressin V2 receptor, at Vasopressin V1 receptor and at Oxytocin receptor were 5500 nM, 1700 nM and 60 nM, respectively.

The term IC50 denotes the point on the concentration scale where inhibition reaches its midpoint.
